Source: ChEMBL document CHEMBL1136055, “3-Heteroaryl-2-pyridones: benzodiazepine site ligands with functional delectivity for alpha 2/alpha 3-subtypes of human GABA(A) receptor-ion channels” (J Med Chem, 2002)
Blank lines part the entries; values can stand above or below the compound they belong to.

Assays:
[1] = target: T1, GABA-A receptor; alpha-1/beta-3/gamma-2 (Homo sapiens) (UniProt P14867+P18507+P28472); test: Modulatory effect on coapplication with GABA at human Gamma-aminobutyric acid A receptor alpha-1-beta-3-gamma-2 in Xenopus oocyte.
Procedure, shortened: (§1)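 Two-electrode voltage clamp of Xenopus oocytes transiently expressing human α1, α2 or α3 β3γ2S receptors. Test compound is co-applied with GABA at its EC20 (GABA range 4-30 µM). Result is the % change in GABA current, mean (SEM), n = 3-7, at the stated test compound concentration (µM).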

[2] = target: T2, GABA-A receptor; alpha-2/beta-3/gamma-2 (Homo sapiens, UniProt P18507+P28472+P47869); test: Displacement of [3H]Ro-151788 from human Gamma-aminobutyric acid A receptor alpha-2-beta-3-gamma-2 stably expressed in L(tk-) cells; format: cell-based
T2 sequence (P18507 whole entry): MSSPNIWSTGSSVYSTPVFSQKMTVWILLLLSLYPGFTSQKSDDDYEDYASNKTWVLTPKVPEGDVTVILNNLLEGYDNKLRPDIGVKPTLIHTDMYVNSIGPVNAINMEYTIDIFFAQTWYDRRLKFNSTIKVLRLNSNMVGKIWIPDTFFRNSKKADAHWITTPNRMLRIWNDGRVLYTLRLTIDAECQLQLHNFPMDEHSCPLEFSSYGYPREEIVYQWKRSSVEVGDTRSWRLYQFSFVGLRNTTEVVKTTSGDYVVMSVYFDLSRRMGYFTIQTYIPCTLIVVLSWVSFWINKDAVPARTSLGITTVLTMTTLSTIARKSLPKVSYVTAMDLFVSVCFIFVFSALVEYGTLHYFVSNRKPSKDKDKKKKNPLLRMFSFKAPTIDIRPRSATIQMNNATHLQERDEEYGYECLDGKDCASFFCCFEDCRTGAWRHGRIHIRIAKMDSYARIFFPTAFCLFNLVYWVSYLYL
T2 sequence (P28472 whole entry): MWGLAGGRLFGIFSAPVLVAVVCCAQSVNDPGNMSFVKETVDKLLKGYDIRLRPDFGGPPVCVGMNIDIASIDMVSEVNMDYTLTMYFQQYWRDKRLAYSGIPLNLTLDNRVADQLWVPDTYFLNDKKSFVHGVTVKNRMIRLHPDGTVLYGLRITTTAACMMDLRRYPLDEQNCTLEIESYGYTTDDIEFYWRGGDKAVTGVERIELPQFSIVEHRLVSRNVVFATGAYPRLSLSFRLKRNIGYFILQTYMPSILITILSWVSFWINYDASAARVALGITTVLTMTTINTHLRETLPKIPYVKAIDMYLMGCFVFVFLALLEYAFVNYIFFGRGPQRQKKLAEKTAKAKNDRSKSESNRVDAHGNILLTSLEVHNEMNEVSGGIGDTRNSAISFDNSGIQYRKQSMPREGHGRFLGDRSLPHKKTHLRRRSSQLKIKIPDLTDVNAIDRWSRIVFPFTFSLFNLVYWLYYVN
T2 sequence (P47869 whole entry): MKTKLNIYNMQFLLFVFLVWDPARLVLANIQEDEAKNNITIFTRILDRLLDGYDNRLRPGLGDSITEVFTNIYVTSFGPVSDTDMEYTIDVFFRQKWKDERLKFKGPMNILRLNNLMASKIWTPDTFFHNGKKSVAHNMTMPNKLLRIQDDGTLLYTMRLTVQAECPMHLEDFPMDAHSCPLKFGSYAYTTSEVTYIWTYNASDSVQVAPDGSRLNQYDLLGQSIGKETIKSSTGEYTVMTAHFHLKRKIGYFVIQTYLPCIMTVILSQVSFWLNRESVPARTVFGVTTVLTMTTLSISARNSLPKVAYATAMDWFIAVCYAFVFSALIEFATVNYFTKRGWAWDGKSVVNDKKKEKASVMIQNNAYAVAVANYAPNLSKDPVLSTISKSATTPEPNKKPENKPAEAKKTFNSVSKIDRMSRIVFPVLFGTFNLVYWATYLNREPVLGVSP
Procedure, shortened: (§2)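 Competition binding against [3H]Ro15-1788 on cloned human α1/α2/α3/α5 β3γ2S receptors stably expressed in L(tk-) cells. Six to eight test concentrations spaced in half-log steps. Ki given as mean (SEM), n = 3-5, reported to two significant figures.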

[3] = target: T3, GABA-A receptor; alpha-5/beta-3/gamma-2 (Homo sapiens, UniProt P18507+P28472+P31644); test: Displacement of [3H]Ro-151788 from human GABA-A receptor alpha-5-beta-3-gamma-2 subunits expressed in L(tk-) cells (<50% inhibition at 2 uM); format: cell-based
T3 sequence (P18507 whole entry): T2 sequence (P18507 whole entry)
T3 sequence (P28472 whole entry): T2 sequence (P28472 whole entry)
T3 sequence (P31644 whole entry): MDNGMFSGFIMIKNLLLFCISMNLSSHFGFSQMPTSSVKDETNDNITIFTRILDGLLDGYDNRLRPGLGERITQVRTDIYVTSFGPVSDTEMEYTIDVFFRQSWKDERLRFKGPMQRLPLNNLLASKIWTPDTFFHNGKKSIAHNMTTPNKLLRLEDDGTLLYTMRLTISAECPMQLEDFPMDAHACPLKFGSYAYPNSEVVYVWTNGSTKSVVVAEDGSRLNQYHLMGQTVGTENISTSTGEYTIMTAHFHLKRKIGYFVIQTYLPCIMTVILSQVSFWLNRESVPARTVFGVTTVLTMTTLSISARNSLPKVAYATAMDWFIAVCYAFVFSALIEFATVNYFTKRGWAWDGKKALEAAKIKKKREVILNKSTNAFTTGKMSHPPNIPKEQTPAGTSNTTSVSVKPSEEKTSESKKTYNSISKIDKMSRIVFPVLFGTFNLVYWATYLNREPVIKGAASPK

[4] = target: T4, GABA-A receptor; alpha-3/beta-3/gamma-2 (Homo sapiens, UniProt P18507+P28472+P34903); test: Binding affinity by displacement of [3H]Ro-151788 from recombinant human gamma-aminobutyric-acid A receptor alpha3,beta3,gamma2 stably expressed in L cells; format: cell-based; procedure, shortened: as §2
T4 sequence (P18507 whole entry): T2 sequence (P18507 whole entry)
T4 sequence (P28472 whole entry): T2 sequence (P28472 whole entry)
T4 sequence (P34903 whole entry): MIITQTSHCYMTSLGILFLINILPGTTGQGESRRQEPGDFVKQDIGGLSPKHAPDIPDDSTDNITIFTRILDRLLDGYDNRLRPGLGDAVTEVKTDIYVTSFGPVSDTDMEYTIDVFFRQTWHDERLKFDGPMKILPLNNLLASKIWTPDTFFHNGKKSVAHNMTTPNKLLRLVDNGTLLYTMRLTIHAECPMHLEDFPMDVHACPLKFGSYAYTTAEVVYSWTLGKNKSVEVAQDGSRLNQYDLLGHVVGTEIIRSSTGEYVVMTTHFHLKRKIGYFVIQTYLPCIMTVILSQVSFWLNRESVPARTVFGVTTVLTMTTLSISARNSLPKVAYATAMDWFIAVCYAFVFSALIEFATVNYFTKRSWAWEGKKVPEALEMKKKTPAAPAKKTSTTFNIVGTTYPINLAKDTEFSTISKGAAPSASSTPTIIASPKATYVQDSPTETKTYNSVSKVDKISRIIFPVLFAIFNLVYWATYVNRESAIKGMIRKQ

[5] = target: GABA-A receptor; alpha-2/beta-3/gamma-2 (Homo sapiens) (UniProt P18507+P28472+P47869); test: Modulatory effect on coapplication with GABA at human Gamma-aminobutyric acid A receptor alpha-2-beta-3-gamma-2 expressed inXenopus oocytes; format: cell-based; conditions: Oocyte; procedure, shortened: as §1
[6] = target: GABA-A receptor; alpha-3/beta-3/gamma-2 (Homo sapiens) (UniProt P18507+P28472+P34903); test: Modulatory effect on coapplication with GABA at human Gamma-aminobutyric acid A receptor alpha-3-beta-3-gamma-2 in Xenopus oocytes.; format: cell-based; conditions: Oocyte; procedure, shortened: as §1
[7] = target: T2, GABA-A receptor; alpha-2/beta-3/gamma-2; test: Displacement of [3H]Ro-151788 from human GABA-A receptor alpha-2-beta-3-gamma-2 subunits expressed in L(tk-) cells (<50% inhibition at 2 uM); format: cell-based
[8] = target: T3, GABA-A receptor; alpha-5/beta-3/gamma-2; test: Displacement of [3H]Ro-151788 from human GABA-A receptor alpha-5-beta-3-gamma-2 subunits expressed in L(tk-) cells; format: cell-based; procedure, shortened: as §2
[9] = target: T5, GABA-A receptor; alpha-1/beta-3/gamma-2 (Homo sapiens, UniProt P14867+P18507+P28472); test: Displacement of [3H]Ro-151788 from human GABA-A receptor alpha-1-beta-3-gamma-2 subunits expressed in L(tk-) cells (<50% inhibition at 3 uM); format: cell-based
T5 sequence (P14867 whole entry): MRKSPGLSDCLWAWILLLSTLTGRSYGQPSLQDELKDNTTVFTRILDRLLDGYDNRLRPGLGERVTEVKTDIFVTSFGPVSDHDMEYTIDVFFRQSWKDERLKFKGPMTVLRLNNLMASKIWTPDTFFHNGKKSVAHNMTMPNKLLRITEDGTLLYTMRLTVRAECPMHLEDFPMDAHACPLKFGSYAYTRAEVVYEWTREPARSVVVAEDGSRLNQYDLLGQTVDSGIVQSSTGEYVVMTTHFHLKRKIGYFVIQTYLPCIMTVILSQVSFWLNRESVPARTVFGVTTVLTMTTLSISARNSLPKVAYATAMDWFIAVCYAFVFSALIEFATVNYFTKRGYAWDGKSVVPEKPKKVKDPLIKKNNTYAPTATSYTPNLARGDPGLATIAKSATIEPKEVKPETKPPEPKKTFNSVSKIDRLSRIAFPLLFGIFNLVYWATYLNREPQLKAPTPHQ
T5 sequence (P18507 whole entry): T2 sequence (P18507 whole entry)
T5 sequence (P28472 whole entry): T2 sequence (P28472 whole entry)

[10] = target: T3, GABA-A receptor; alpha-5/beta-3/gamma-2; test: Inhibition of [3H]Ro-151788 binding to human GABA A receptor (alpha-5-beta-3-gamma-2) stably expressed in L(tk-) cells.; format: cell-based; procedure, shortened: as §2
[11] = target: T5, GABA-A receptor; alpha-1/beta-3/gamma-2; test: Displacement of [3H]Ro-151788 from human GABA-A receptor alpha-1-beta-3-gamma-2 subunits expressed in L(tk-) cells (<50% inhibition at 100 uM); format: cell-based
[12] = target: T1, GABA-A receptor; alpha-1/beta-3/gamma-2 (Homo sapiens); test: Modulatory effect on coapplication with GABA at human Gamma-aminobutyric acid A receptor alpha-1-beta-3-gamma-2 expressed in Xenopus oocytes; format: cell-based; conditions: Oocyte; procedure, shortened: as §1
[13] = target: T5, GABA-A receptor; alpha-1/beta-3/gamma-2; test: Inhibition of [3H]Ro-151788 binding to human GABA A receptor (alpha-1-beta-3-gamma-2) stably expressed in L(tk-) cells.; format: cell-based
[14] = target: T5, GABA-A receptor; alpha-1/beta-3/gamma-2; test: Displacement of [3H]Ro-151788 from human GABA-A receptor alpha-1-beta-3-gamma-2 subunits expressed in L(tk-) cells; format: cell-based; procedure, shortened: as §2
[15] = target: T2, GABA-A receptor; alpha-2/beta-3/gamma-2; test: Displacement of [3H]Ro-151788 from human GABA-A receptor alpha-2-beta-3-gamma-2 subunits expressed in L(tk-) cells; format: cell-based; procedure, shortened: as §2
[16] = target: T5, GABA-A receptor; alpha-1/beta-3/gamma-2; test: Displacement of [3H]Ro-151788 from human GABA-A receptor alpha-1-beta-3-gamma-2 subunits expressed in L(tk-) cells (<50% inhibition at 10 uM); format: cell-based

SMILES: COc1ccc(-c2cc(C#N)c(=O)n(C)c2-c2ccc(N(C)C)cc2)cc1
percent modulation of GABA EC20 response [1]: 7%
Ki [2]: 1.8 µM
Ki [3]: > 0.667 µM
Ki [4]: 0.86 µM
percent modulation of GABA EC20 response [5]: -16%
percent modulation of GABA EC20 response [6]: 8%

SMILES: COc1ccc(-c2cc(-c3cccs3)c(=O)n(C)c2-c2ccncc2)cc1
EC20 [12]: 9%
Ki [2]: 0.023 µM
Ki [10]: 0.35 µM
Ki [13]: 0.03 µM
Ki [4]: 0.015 µM
percent modulation of GABA EC20 response [5]: 15%
percent modulation of GABA EC20 response [6]: 36%

SMILES: COC(=O)c1cc(-c2ccc(OC)cc2)c(-c2ccccc2)n(C)c1=O
Ki [2]: 0.34 µM
Ki [10]: 0.393 µM
Ki [14]: 0.625 µM
Ki [4]: 0.21 µM

SMILES: COc1ccc(-c2cc(-c3cc(C)cs3)c(=O)n(C)c2-c2ccncc2)cc1
Ki [15]: 0.038 µM
Ki [8]: 0.34 µM
Ki [13]: 0.041 µM
Ki [4]: 0.023 µM

SMILES: COC(=O)c1cc(-c2ccc(OC)cc2)c(-c2ccc(N(C)C)cc2)n(C)c1=O
percent modulation of GABA EC20 response [1]: 181%
Ki [2]: 0.6 µM
Ki [10]: > 0.667 µM
Ki [16]: > 3 µM
Ki [4]: 0.25 µM
percent modulation of GABA EC20 response [5]: 81%
percent modulation of GABA EC20 response [6]: 132%

The next lines start with the values.

Ki [7]: > 0.667 µM
Ki [8]: > 0.667 µM
Ki [9]: > 1 µM
Ki [4]: > 1 µM
SMILES: COc1ccc(-c2cc(-c3nc(C)no3)c(=O)n(C)c2-c2ccncc2)cc1

Ki [2]: > 30 µM
Ki [10]: > 0.667 µM
Ki [11]: > 30 µM
Ki [4]: > 30 µM
SMILES: COc1ccc(-c2cc(C#N)c(O)nc2-c2ccc(N(C)C)cc2)cc1

Ki [2]: 0.076 µM
Ki [10]: > 0.667 µM
Ki [14]: 0.68 µM
Ki [4]: 0.073 µM
SMILES: COC(=O)c1cc(-c2ccc(OC)cc2)c(-c2cccnc2)n(C)c1=O

percent modulation of GABA EC20 response [1]: -23%
Ki [15]: 0.02 µM
Ki [8]: 0.27 µM
Ki [14]: 0.024 µM
Ki [4]: 0.0067 µM
percent modulation of GABA EC20 response [6]: -4%
SMILES: Cc1csc(-c2cc(-c3ccncc3)c(-c3ccncc3)n(C)c2=O)n1
